From ChEMBL document CHEMBL4825737, “Design, synthesis, and biological evaluation of novel 6-(pyridin-3-yl) quinazolin-4(3H)-one derivatives as potential anticancer agents via PI3K inhibition” (Bioorg Med Chem, 2021)
pIC50: −log10 of the molar value.

Columns and labels:
[1] = Inhibition of PI3K in human HCC827 cells assessed as decrease in phosphorylation incubated for 24 hrs by cell PI3 kinase activity photometric assay; assay type: cell-based; settings: HCC827, 24 h
In short: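 Human NSCLC HCC827 cells grown in RPMI 1640 with 10% FBS and antibiotics-antimycotics, exposed to a range of concentrations for 24 h. Cells washed with Reagent A, lysed with Reagent B, protein measured by Bradford, then 100 μg lysate protein per group used in a cell PI3K assay kit for kinase activity. IC50 given as mean ± SD of three separate experiments.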

[2] = Antiproliferative activity against human LM3 cells assessed as reduction in cell viability measured after 72 hrs by flow cytometry analysis; assay type: functional, cell-based; settings: GILM3, 72 h
In short: (§1)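 Cells in RPMI 1640 with 10% FBS and penicillin/streptomycin/amphotericin B, seeded at 2.5–3 × 10⁴ per well. Grown adherent in fresh medium for 24 h, then exposed to a range of compound concentrations for 72 h. Living cell numbers counted by flow cytometry; IC50 calculated. Mean ± SD from three experiments.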

HCC827 = test: Antiproliferative activity against human HCC827 cells assessed as reduction in cell viability measured after 72 hrs by flow cytometry analysis; assay type: functional, cell-based; settings: HCC827, 72 h; in short: as §1
HEL = test: Antiproliferative activity against human HEL cells assessed as reduction in cell viability measured after 72 hrs by flow cytometry analysis; assay type: functional, cell-based; in short: as §1
SH-SY5Y = test: Antiproliferative activity against human SH-SY5Y assessed as reduction in cell viability measured after 72 hrs by flow cytometry analysis; assay type: functional, cell-based; in short: as §1
L02 = test: Antiproliferative activity against human HL7702 cells assessed as reduction in cell viability measured after 72 hrs by flow cytometry analysis; assay type: functional, cell-based; settings: L02, 72 h; in short: as §1

## COC[C@H]1OC(=O)c2coc3c2[C@@]1(C)C1=C(C3=O)[C@@H]2CCC(=O)[C@@]2(C)C[C@H]1OC(C)=O [WORTMANNIN]
[1]
  pIC50: 7.74

## Cn1c(=O)n(-c2ccc(C(C)(C)C#N)cc2)c2c3cc(-c4cnc5ccccc5c4)ccc3ncc21 [DACTOLISIB]
[2]
  pIC50: 5.88
HCC827
  pIC50: 6.28
HEL
  pIC50: 6.54
SH-SY5Y
  pIC50: 6.10

## CCC(=O)Nc1ccc(-c2ccc3ncn(CCN4CCOCC4)c(=O)c3c2)cn1
[2]
  pIC50: < 4.40
HCC827
  pIC50: < 4.40
HEL
  pIC50: < 4.40
SH-SY5Y
  pIC50: < 4.40

## CCCCC(=O)Nc1ccc(-c2ccc3ncn(CCN4CCOCC4)c(=O)c3c2)cn1
[2]
  pIC50: < 4.40
HCC827
  pIC50: 4.54
HEL
  pIC50: < 4.40
SH-SY5Y
  pIC50: < 4.40

## CCC(=O)Nc1ccc(-c2ccc3ncn(CC(=O)N4CCOCC4)c(=O)c3c2)cn1
[2]
  pIC50: < 4.40
HCC827
  pIC50: < 4.40
HEL
  pIC50: < 4.40
SH-SY5Y
  pIC50: < 4.40

## CCC(=O)Nc1ccc(-c2ccc3ncn(Cc4ccc(C)cc4)c(=O)c3c2)cn1
[2]
  pIC50: < 4.40
HCC827
  pIC50: < 4.40
HEL
  pIC50: < 4.40
SH-SY5Y
  pIC50: < 4.40

## CCC(=O)Nc1ccc(-c2ccc3ncn(Cc4ccc5c(c4)OCO5)c(=O)c3c2)cn1
[2]
  pIC50: < 4.40
HCC827
  pIC50: < 4.40
HEL
  pIC50: < 4.40
SH-SY5Y
  pIC50: < 4.40

## CCC(=O)Nc1ccc(-c2ccc3ncn(Cc4ccccc4)c(=O)c3c2)cn1
[2]
  pIC50: < 4.40
HCC827
  pIC50: < 4.40
HEL
  pIC50: < 4.40
SH-SY5Y
  pIC50: < 4.40

## CCCCn1cnc2ccc(-c3ccc(NC(=O)CC)nc3)cc2c1=O
[2]
  pIC50: 5.60
L02
  pIC50: 4.96
HCC827
  pIC50: 5.92
HEL
  pIC50: 5.55
SH-SY5Y
  pIC50: 5.43
